In ChEMBL document CHEMBL1148910, “A coumarin from Mallotus resinosus that mediates DNA cleavage” (J Nat Prod, 2004):
The source made the active and inactive calls. The rule behind the calls is not given here.

What was measured:
[1] = system: Escherichia coli; assay: Induction of strand scission in supercoiled pBR322 DNA by agarose gel electrophoresis in presence of Fe2+
[2] = system: Escherichia coli; assay: Induction of strand scission in supercoiled pBR322 DNA by agarose gel electrophoresis in absence of added metal ion
[3] = system: Escherichia coli; assay: Induction of strand scission in pBR322 DNA assessed as conversion from supercoiled form to nicked form at 250 uM after 60 mins by agarose gel electrophoresis in presence of Cu2+
Summary of the method: (§1)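 Supercoiled pBR322 plasmid DNA (500 ng) was incubated with 20 µM Cu2+ and test compound (in DMSO, final ≤5%) in 25 µL of 10 mM Tris-HCl, pH 8.0, at 37 °C for 60 min. Controls were DNA alone and DNA + Cu2+. Products were run on a 1.0% agarose gel with 0.7 µg/mL ethidium bromide in TBE, pH 8.3, at 110-120 V for 2-3 h, then imaged under UV. Read-out was % form II (nicked) DNA.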

[4] = system: Escherichia coli; assay: Induction of strand scission in supercoiled pBR322 DNA by agarose gel electrophoresis in presence of Cu2+ and alkali
[5] = system: Escherichia coli; assay: Induction of strand scission in pBR322 DNA assessed as conversion from supercoiled form to nicked form at 500 uM after 60 mins by agarose gel electrophoresis in presence of Cu2+; summary of the method: as §1
[6] = system: Escherichia coli; assay: Induction of strand scission in pBR322 DNA assessed as conversion from supercoiled form to nicked form at 1000 uM after 60 mins by agarose gel electrophoresis in presence of Cu2+; summary of the method: as §1
[7] = system: Escherichia coli; assay: Induction of strand scission in pBR322 DNA assessed as conversion from supercoiled form to nicked form at 1000 uM after 60 mins by agarose gel electrophoresis in absence of Cu2+
Summary of the method: (§2)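 No Cu2+ was added. Supercoiled pBR322 DNA (500 ng) was incubated with test compound (in DMSO, final ≤5%) in 25 µL of 10 mM Tris-HCl, pH 8.0, at 37 °C for 60 min, with DNA alone as the blank. Products were separated on a 1.0% agarose gel with ethidium bromide in TBE at 110-120 V for 2-3 h and photographed under UV. Read-out was % nicked (form II) DNA.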

[8] = system: Escherichia coli; assay: Induction of strand scission in supercoiled pBR322 DNA by agarose gel electrophoresis in presence of Cu2+; summary of the method: as §1
[9] = system: Escherichia coli; assay: Induction of strand scission in pBR322 DNA assessed as conversion from supercoiled form to nicked form at 100 uM after 60 mins by agarose gel electrophoresis in presence of Cu2+; summary of the method: as §1
[10] = system: Escherichia coli; assay: Induction of strand scission in pBR322 DNA assessed as conversion from supercoiled form to nicked form at 50 uM after 60 mins by agarose gel electrophoresis in presence of Cu2+; summary of the method: as §1
[11] = system: Escherichia coli; assay: Induction of strand scission in pBR322 DNA assessed as conversion from supercoiled form to nicked form at 250 uM after 60 mins by agarose gel electrophoresis in absence of Cu2+; summary of the method: as §2

## COc1cc2ccc(=O)oc2cc1O
[1]
  Activity: inactive
[2]
  Activity: inactive
[3]
  Activity: 15%
[4]
  Activity: inactive
[5]
  Activity: 22%
[6]
  Activity: 36%
[7]
  Activity: 3%
[8]
  Activity: Dose-dependent effect

## COc1cc2oc(=O)ccc2cc1O
[1]
  Activity: inactive
[2]
  Activity: inactive
[3]
  Activity: 14%
[5]
  Activity: 26%
[6]
  Activity: 42%
[7]
  Activity: 2%
[8]
  Activity: Dose-dependent effect

## O=c1ccc2cc(O)c(O)cc2o1
[1]
  Activity: inactive
[2]
  Activity: inactive
[3]
  Activity: 76%
[9]
  Activity: 64%
[10]
  Activity: 55%
[11]
  Activity: 2%
[8]
  Activity: Dose-dependent effect
